Shown are actives, neighbours in structure and some others; about 1.1% of the full set was active somewhere.
m-calpain inh: blocks pig calpain II enzyme activity. AID 1236. inhibition, % at 16 µM. hit rate 0.37% among 220,000. purified calpain II, fluorogenic peptide substrate, 30 min;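 active = inhibition above about 50%, limit read from the data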
p47phox inh: p47phox (human) inhibition | P14598 | p47phox/p22phox peptide binding, fluorescence polarization, 2 h | inhibition, % at 24.7 µM | hit rate 0.53% among 220,000 | AID 1274;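 active = inhibition above about 30%, limit read from the data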;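 also: 0% = p47phox with labelled peptide and 100% = labelled peptide alone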
Target sequence (P14598 whole entry, looked up): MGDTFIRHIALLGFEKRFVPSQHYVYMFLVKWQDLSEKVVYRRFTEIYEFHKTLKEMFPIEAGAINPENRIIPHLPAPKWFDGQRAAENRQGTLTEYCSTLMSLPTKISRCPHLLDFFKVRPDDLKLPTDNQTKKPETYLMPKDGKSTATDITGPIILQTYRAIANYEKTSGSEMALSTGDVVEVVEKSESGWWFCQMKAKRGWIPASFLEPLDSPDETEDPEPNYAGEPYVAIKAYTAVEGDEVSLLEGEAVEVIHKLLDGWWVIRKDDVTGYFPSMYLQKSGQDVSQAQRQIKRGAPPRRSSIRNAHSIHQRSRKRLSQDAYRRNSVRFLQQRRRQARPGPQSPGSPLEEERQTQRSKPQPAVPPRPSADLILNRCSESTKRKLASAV
Furin inhibitor: inhibitors of human furin; P09958; purified furin, fluorogenic substrate cleavage; inhibition, % at 20 µM or 30 µM; hit rate 0.061% among 220,000; AID 463115; in the data active = inhibition above about 25%
RBBP9 inhibitor: blocks human serine hydrolase RBBP9 | O75884 | recombinant RBBP9, FP-Rh probe fluorescence polarization | inhibition, % at 7.94 µM | hit rate 0.2% among 220,000;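 active = inhibition above the campaign mean of all tested compounds plus 3 SD, cut at about 14% in these data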;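 also: plate controls were DMSO wells with RBBP9 for no effect and wells lacking RBBP9 protein for full effect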
Target sequence (O75884 whole entry, looked up): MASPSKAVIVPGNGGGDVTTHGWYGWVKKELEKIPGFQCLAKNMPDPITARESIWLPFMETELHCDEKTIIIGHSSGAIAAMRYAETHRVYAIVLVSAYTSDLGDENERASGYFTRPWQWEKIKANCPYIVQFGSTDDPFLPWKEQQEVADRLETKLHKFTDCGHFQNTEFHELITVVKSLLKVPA
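Measured by – fluorescence polarization · Test system – RBBP9 protein · Input – 2.5 µM RBBP9 dispensing solution, before mixing · Measure – percent inhibition from mP, scaled between DMSO and no-protein wells · Benchmarks – DMSO-treated enzyme wells and wells lacking RBBP9 · Times – preincubation 30 min plus labeling 45 min at 25 °C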
RBBP9 inh conf: human RBBP9 inhibition, confirmation | shares compounds with RBBP9 inhibitor | inhibition, % at 7.94 µM | hit rate 36% among 410 | AID 1537 | recombinant RBBP9, FP-Rh probe fluorescence polarization;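 active = inhibition above the hit cutoff derived for the primary screen, cut at about 15% in these data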;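 also: 0% = RBBP9 with DMSO and 100% = wells lacking RBBP9 protein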
* hit, by the source's call; . = no result given.

SMILES	m-calpain inh	p47phox inh	Furin inhibitor	RBBP9 inhibitor	RBBP9 inh conf
CCOc1ccc(OCc2ccc(C(=O)N3CCOCC3)cc2)cc1	-10.8	-15.0	-14.1	-6.9	.
O=C(O)c1ccc(NC2=Nc3cccc4cccc2c34)cc1	-41.5	-2.0	-12.9	14.8*	4.6
CCOCCn1c(CN2CCN(C)CC2)nc2c1c(=O)n(C)c(=O)n2C	-8.7	3.6	-31.6	.	.
O=C1CSC(=S)N1/N=C/c1ccc(O)c(O)c1O	31.3	-96.8	2.8	14.6*	27.1*
O=C(Oc1cccc([N+](=O)[O-])c1)N1CCCCC1	9.6	-4.1	-12.1	16.4*	1.6
O=c1c(-c2ccco2)[n+]([O-])c2ccccc2n1OCc1ccccc1F	-18.5	-6.6	-15.2	15.5*	3.9
CCOC(=O)c1c(C)n(C)c2cc(Br)c(O)c(O)c12	-9.6	-6.9	-1.8	16.7*	31.1*
C/C(=N/OC(=O)c1ccc(C)cc1)c1cccs1	-15.7	-4.5	-4.9	16.1*	18.4*
C=CCOC(=O)C1=C[C@H](C2CCCCC2)[C@@H](CCCO)[C@H](OCC)O1	26.2	.	-10.6	-7.3	.
Cc1cccc(C)c1NC(=S)NC(C)CCc1ccccc1 (stereo not drawn)	30.8	-4.4	-8.5	4.1	.
COC(=O)c1sccc1NC(=O)Nc1cccc(F)c1	-2.4	-18.1	-22.2	-2.9	.
Cc1ccc(S(=O)(=O)N(C)c2ccccc2)cc1	5.4	-8.2	-17.2	14.4*	-10.7
COc1ccc(C2C(C#N)=C(N)Oc3c2c(C)nn3-c2ccccc2)cc1Cn1nc(C)c([N+](=O)[O-])c1C (stereo not drawn)	-94.8	-4.3	-9.2	18.2*	5.3
Cc1sc(NC(=O)c2ccco2)c(C(Nc2ccccn2)c2ccccc2)c1C (stereo not drawn)	-4.0	-26.1	-14.7	21.1*	-2.3
CC1=NNC(=O)C1C(c1ccc(Cl)cc1)C(C#N)C#N (stereo not drawn)	-8.6	-7.8	-12.9	21.8*	-0.7
COc1ccc(CCNC(=S)N2CCC(Cc3ccccc3)CC2)cc1OC	5.6	-6.4	-11.9	1.9	.
COCc1cc(=O)[nH]c(Nc2nc3ccccc3o2)n1	6.7	-9.0	-14.4	1.2	.
CC(C)(C)NC(=O)NC(=O)CSc1nnc(COc2ccccc2Cl)o1	-16.4	-2.4	-7.6	-5.3	.
CCN1C(=O)/C(=C2\SC(=S)N(NC(=O)c3ccccc3O)C2=O)c2ccccc21	33.6	-5.0	-2.7	4.6	.
Cc1cc(O)ccc1Nc1nc2ccccc2nc1Nc1ccc(O)cc1C	-38.9	56.0*	-11.7	20.7*	11.1
Cc1ccc(S(=O)(=O)N(C(=O)c2ccco2)c2cc3sc(=O)oc3c3ccccc23)cc1	-41.1	-6.5	-13.9	40.0*	5.3
COc1ccc(OC)c2c1C(=O)C(Cl)=C(Cl)C2=O	17.8	90.3*	-4.9	78.8*	81.4*
FC(F)(F)c1ccc(-c2nnc(-c3ccccn3)c(-c3ccccn3)n2)nc1	1.3	-2.9	-4.4	17.1*	2.7
Cc1ccc(-c2ccc([C@H]3[C@@H]4C=CCC[C@@]4(C)C(=O)N3Cc3ccccc3)c(F)c2)cc1	66.3*	0.4	-8.8	.	.
COc1ccccc1NC(=O)c1cc2cc(Br)ccc2cc1O	-53.9	-25.7	-23.0	18.8*	29.9*
SMILES	m-calpain inh	p47phox inh	Furin inhibitor	RBBP9 inhibitor	RBBP9 inh conf
COc1ccc(CCNC(=S)NC2CCN(Cc3ccccc3)CC2)cc1	-21.2	-1.6	-15.6	1.9	.
CCCCNC(=O)c1c(C)cc(=O)oc1C	10.7	-6.8	-23.4	16.1*	-1.5
O=C(O)/C=C/C(=O)Nc1ccc(-c2ccccc2)cc1	-4.5	-9.0	-13.6	3.5	.
COc1cccc(NC(=O)c2ccc(NC(=O)C3CC(=O)OC34CCCCC4)cc2)c1 (stereo not drawn)	-19.5	-3.0	-13.6	-6.2	.
COc1ccc(N2CCN(C(=O)C3(C)CC3(Cl)Cl)CC2)cc1 (stereo not drawn)	0.9	-2.8	-24.7	-1.5	.
COc1ccc2c(c1)Sc1ccccc1N2	-8.5	10.8	-27.6	15.9*	29.6*
O=C(NCc1csc2ccccc12)Nc1cc(Cl)cc(Cl)c1	-21.7	-10.1	-21.9	-15.8	.
CCOC(=O)Cn1c(C)nc2ccccc21	-12.1	-9.3	-17.1	4.7	.
O=C(Nc1nnc(C2=COCCO2)o1)c1ccc(Cc2ccccc2)cc1	-49.3	-19.1	-8.5	17.5*	5.4
CCOc1ccc(S(=O)(=O)N(C(=O)c2ccco2)c2cc3sc(=O)oc3c3ccccc23)cc1	-2.6	-11.4	-22.8	30.3*	5.4
C/C(=N\OC(=O)c1ccc(Cl)cc1)c1nccs1	17.2	-3.8	-30.2	33.8*	79.6*
CC(C)NC(=O)C1CCCN(S(=O)(=O)c2cccs2)C1 (stereo not drawn)	25.9	9.6	-0.4	-11.1	.
Cn1nc(C(=O)NC(C)(C)C)c2ccccc21	5.1	-9.8	-23.3	-2.3	.
CCOC(=O)c1nc2sc3c(c2c(=O)[nH]1)CCC(C)C3 (stereo not drawn)	-315.7	-9.1	-22.1	15.7*	1.3
O=C1C(Br)=Cc2cccc3cccc1c23	-16.8	30.8*	-14.6	-0.5	.
Nc1ncc(-c2ccc([N+](=O)[O-])cc2)cn1	-1.6	78.4*	-13.6	-4.5	.
Cc1cc(O)ccc1N=Cc1c(C(F)(F)F)[nH][nH]c1=O	-28.0	-0.2	-12.9	39.4*	13.7
Cc1cccc2sc(N(CCCN(C)C)C(=O)c3nc4ccccc4s3)nc12	-315.9	-5.3	-6.1	-10.4	.
COc1ccccc1NC(=O)CSc1nnc2ccc(-c3cccnc3)nn12	-30.1	2.1	-11.7	-6.2	.
CCC(=O)OCCNc1cc(Sc2nc3ccccc3s2)c2nonc2c1[N+](=O)[O-]	-7.2	-10.8	-3.8	-0.3	.
CC(C)c1onc(C(=O)Nc2cccc(Cl)c2)c1[N+](=O)[O-]	84.4*	-10.1	-25.9	-4.9	.
CC(C)C1OC(c2cccc(NC(=O)c3cccs3)c2)OCC1(C)C (stereo not drawn)	15.6	-12.8	-31.0	-5.3	.
CC(C)N1CCc2c(sc(NC(=O)c3cc4cc([N+](=O)[O-])ccc4s3)c2C(N)=O)C1	-66.9	19.1	-9.1	2.2	.
Cn1c(N)c(C(=O)CSc2nc(N)cc(N)n2)c(=O)n(C)c1=O	5.1	-13.3	-19.1	-4.6	.
CN(Cc1ccccc1)c1nc(-c2cccc([N+](=O)[O-])c2)nc2ccccc12	24.9	-3.0	-5.3	-12.6	.
COc1cc(/C=C/C(=O)N2CCN(c3n[nH]c(=O)[nH]c3=O)CC2)cc(OC)c1OC	-45.6	-9.2	-15.2	-2.9	.
COc1ccc(/C=N/NC(=O)c2cc(C)oc2C)cc1OC	-5.9	-1.1	-21.6	-9.6	.
COc1ccc2c(c1)CC(C1(O)C(=O)Nc3ccccc31)C2=O (stereo not drawn)	9.6	-5.8	-14.4	19.0*	1.7

Screens (PubChem)
